In ChEMBL document CHEMBL5724801, “EUbOPEN Chemogenomics Library - Multiplex” (2024):
Several values for one entry are separate records, joined by “and”; a condition that tells them apart may be missing. Equal entries are not always repeated.

Each molecule was assayed on U2OS (assay: Multiplex assay against U2OS). Details: human, 12 h, 1 µM, compound concentration 1 uM.
Type: toxicity, cell-based
Summary of the method: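 Cells stained live at seeding with Hoechst33342, BioTracker Green Microtubule Cytoskeleton Dye, MitoTracker Red and Annexin V Alexa Fluor 680 were imaged on a CQ1 microscope at 37°C and 5% CO2 after compound addition. Their classification by CellPathfinder machine-learning gating ran from Hoechst high-intensity objects versus normal cells, to healthy, pyknosed or fragmented nuclei among normal cells, to mitotic or apoptotic among pyknosed cells. Tubulin, mitochondrial-mass and membrane-permeability phenotypes are per cents of healthy-nucleus cells.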

| Structure (SMILES) | Population Apoptotic (%) | Population Healthy Nuclei (%) | Population Hoechst High Intensity Objects (%) | Population Mitotic Cells (%) | Population Normal (%) | Population Pyknosed Nuclei (%) | Population Fragmented Nuclei (%) | Population Membrane Permeable-Phenotype (%) | Population Mitochondria Different-Phenotype (%) | Population Tubulin-Different-Phenotype (%) |
| --- | --- | --- | --- | --- | --- | --- | --- | --- | --- | --- |
| Cn1cnc(-c2cnc(O[C@H]3CCN(C(=O)Cc4ccc(OC(F)(F)F)cc4)C[C@H]3F)c(C(N)=O)c2)c1 | 46.88% and 25% | 91.05% and 84.18% | 0% | 53.12% and 75% | 100% | 8.42% and 13.56% |  |  |  |  |
| CC[C@H](Nc1ncnc2[nH]cnc12)c1nc2cccc(F)c2c(=O)n1-c1ccccc1 [IDELALISIB] | 50% and 55% | 88.24% and 85.44% | 0% | 50% and 45% | 100% | 10.74% and 9.71% | 1.02% and 4.85% | 1.45% and 1.7% | 0.29% and 7.39% | 3.19% and 1.14% |

Same assay, conditions: human, 12 h, 1 µM, compound concentration 1 uM

| Structure (SMILES) | Total Cell Count |
| --- | --- |
| CC[C@H](Nc1ncnc2[nH]cnc12)c1nc2cccc(F)c2c(=O)n1-c1ccccc1 [IDELALISIB] | 391 and 206 |

Same assay, conditions: human, 12 h, 10 µM, compound concentration 10 uM

| Structure (SMILES) | Population Apoptotic (%) | Population Healthy Nuclei (%) | Population Hoechst High Intensity Objects (%) | Population Mitochondria Different-Phenotype (%) | Population Normal (%) | Population Tubulin-Different-Phenotype (%) | Total Cell Count | Population Mitotic Cells (%) | Population Pyknosed Nuclei (%) | Population Fragmented Nuclei (%) |
| --- | --- | --- | --- | --- | --- | --- | --- | --- | --- | --- |
| CCC(=O)N1CCN(c2ccc(-n3c(=O)ccc4cnc5ccc(-c6cnc7ccccc7c6)cc5c43)cc2C(F)(F)F)CC1 [TORIN1] | 68% and 76% | 55% and 71% | 1% and 3% | 7% | 98% and 96% | 5% and 9% | 288 and 109 |  |  |  |
| Cn1cnc(-c2cnc(O[C@H]3CCN(C(=O)Cc4ccc(OC(F)(F)F)cc4)C[C@H]3F)c(C(N)=O)c2)c1 | 38.46% and 23.33% | 82.47% and 74.67% | 0.26% and 0% |  | 99.74% and 100% |  |  | 61.54% and 76.67% | 16.75% and 20% |  |
| CC[C@H](Nc1ncnc2[nH]cnc12)c1nc2cccc(F)c2c(=O)n1-c1ccccc1 [IDELALISIB] | 33.33% and 37.5% | 86.55% and 75.17% | 0% |  | 100% |  | 342 and 145 | 66.67% and 62.5% | 12.28% and 22.07% | 1.17% and 2.76% |

Same assay, conditions: human, 12 h, 10 µM, compound concentration 10 uM

| Structure (SMILES) | Population Membrane Permeable-Phenotype (%) |
| --- | --- |
| CC[C@H](Nc1ncnc2[nH]cnc12)c1nc2cccc(F)c2c(=O)n1-c1ccccc1 [IDELALISIB] | 10.47% and 14.68% |

Same assay, conditions: human, 24 h, 1 µM, compound concentration 1 uM

| Structure (SMILES) | Population Apoptotic (%) | Population Healthy Nuclei (%) | Population Hoechst High Intensity Objects (%) | Population Mitotic Cells (%) | Population Normal (%) | Population Pyknosed Nuclei (%) | Population Fragmented Nuclei (%) | Population Membrane Permeable-Phenotype (%) | Population Mitochondria Different-Phenotype (%) | Population Tubulin-Different-Phenotype (%) |
| --- | --- | --- | --- | --- | --- | --- | --- | --- | --- | --- |
| Cn1cnc(-c2cnc(O[C@H]3CCN(C(=O)Cc4ccc(OC(F)(F)F)cc4)C[C@H]3F)c(C(N)=O)c2)c1 | 37.74% and 45.16% | 89.71% and 85.37% | 0.17% and 0% | 62.26% and 54.84% | 99.83% and 100% | 9.09% and 12.6% |  |  |  |  |
| CC[C@H](Nc1ncnc2[nH]cnc12)c1nc2cccc(F)c2c(=O)n1-c1ccccc1 [IDELALISIB] | 46.94% and 30.77% | 88.97% and 86.64% | 0% and 0.4% | 53.06% and 69.23% | 100% and 99.6% | 9.16% and 10.53% | 1.87% and 2.83% | 0.84% and 2.34% | 0.21% and 5.14% | 1.68% and 0.47% |

Same assay, conditions: human, 24 h, 1 µM, compound concentration 1 uM

| Structure (SMILES) | Total Cell Count |
| --- | --- |
| CC[C@H](Nc1ncnc2[nH]cnc12)c1nc2cccc(F)c2c(=O)n1-c1ccccc1 [IDELALISIB] | 535 and 248 |

Same assay, conditions: human, 24 h, 10 µM, compound concentration 10 uM

| Structure (SMILES) | Population Apoptotic (%) | Population Healthy Nuclei (%) | Population Hoechst High Intensity Objects (%) | Population Mitochondria Different-Phenotype (%) | Population Normal (%) | Population Tubulin-Different-Phenotype (%) | Total Cell Count | Population Mitotic Cells (%) | Population Pyknosed Nuclei (%) | Population Fragmented Nuclei (%) |
| --- | --- | --- | --- | --- | --- | --- | --- | --- | --- | --- |
| CCC(=O)N1CCN(c2ccc(-n3c(=O)ccc4cnc5ccc(-c6cnc7ccccc7c6)cc5c43)cc2C(F)(F)F)CC1 [TORIN1] | 77% and 73% | 54% and 72% | 1% and 2% | 9% | 98% and 97% | 5% and 3% | 287 and 115 |  |  |  |
| Cn1cnc(-c2cnc(O[C@H]3CCN(C(=O)Cc4ccc(OC(F)(F)F)cc4)C[C@H]3F)c(C(N)=O)c2)c1 | 46.15% and 28.21% | 86.69% and 75.26% | 0% and 0.51% |  | 100% and 99.49% |  |  | 53.85% and 71.79% | 12.36% and 20.1% |  |
| CC[C@H](Nc1ncnc2[nH]cnc12)c1nc2cccc(F)c2c(=O)n1-c1ccccc1 [IDELALISIB] | 44.64% and 41.38% | 84.19% and 78.57% | 0% |  | 100% | 12.15% and 4.13% | 430 and 154 | 55.36% and 58.62% | 13.02% and 18.83% | 2.79% and 2.6% |

Same assay, conditions: human, 24 h, 10 µM, compound concentration 10 uM

| Structure (SMILES) | Population Membrane Permeable-Phenotype (%) |
| --- | --- |
| CC[C@H](Nc1ncnc2[nH]cnc12)c1nc2cccc(F)c2c(=O)n1-c1ccccc1 [IDELALISIB] | 7.73% and 14.88% |

Same assay, conditions: human, 48 h, 1 µM, compound concentration 1 uM

| Structure (SMILES) | Population Apoptotic (%) | Population Healthy Nuclei (%) | Population Hoechst High Intensity Objects (%) | Population Mitotic Cells (%) | Population Normal (%) | Population Pyknosed Nuclei (%) | Population Fragmented Nuclei (%) | Population Membrane Permeable-Phenotype (%) | Population Mitochondria Different-Phenotype (%) | Population Tubulin-Different-Phenotype (%) |
| --- | --- | --- | --- | --- | --- | --- | --- | --- | --- | --- |
| Cn1cnc(-c2cnc(O[C@H]3CCN(C(=O)Cc4ccc(OC(F)(F)F)cc4)C[C@H]3F)c(C(N)=O)c2)c1 | 32.56% and 44.19% | 89.01% and 86.44% | 0% and 0.24% | 67.44% and 55.81% | 100% and 99.76% | 7.88% and 10.41% |  |  |  |  |
| CC[C@H](Nc1ncnc2[nH]cnc12)c1nc2cccc(F)c2c(=O)n1-c1ccccc1 [IDELALISIB] | 46.67% and 39.53% | 87.97% and 84.56% | 0% | 53.33% and 60.47% | 100% | 9.49% and 10.54% | 2.53% and 4.9% | 0.84% and 3.48% | 0.12% and 3.48% | 1.08% and 1.16% |

Same assay, conditions: human, 48 h, 1 µM, compound concentration 1 uM

| Structure (SMILES) | Total Cell Count |
| --- | --- |
| CC[C@H](Nc1ncnc2[nH]cnc12)c1nc2cccc(F)c2c(=O)n1-c1ccccc1 [IDELALISIB] | 948 and 408 |

Same assay, conditions: human, 48 h, 10 µM, compound concentration 10 uM

| Structure (SMILES) | Population Apoptotic (%) | Population Healthy Nuclei (%) | Population Hoechst High Intensity Objects (%) | Population Normal (%) | Population Tubulin-Different-Phenotype (%) | Total Cell Count | Population Mitotic Cells (%) | Population Pyknosed Nuclei (%) | Population Fragmented Nuclei (%) | Population Membrane Permeable-Phenotype (%) |
| --- | --- | --- | --- | --- | --- | --- | --- | --- | --- | --- |
| CCC(=O)N1CCN(c2ccc(-n3c(=O)ccc4cnc5ccc(-c6cnc7ccccc7c6)cc5c43)cc2C(F)(F)F)CC1 [TORIN1] | 78% and 82% | 44% | 7% and 2% | 93% and 97% | 8% and 5% | 300 and 147 |  |  |  |  |
| Cn1cnc(-c2cnc(O[C@H]3CCN(C(=O)Cc4ccc(OC(F)(F)F)cc4)C[C@H]3F)c(C(N)=O)c2)c1 | 53.41% and 48.57% | 86.7% and 85.71% | 0% | 100% |  |  | 46.59% and 51.43% | 9.51% and 11.63% |  |  |
| CC[C@H](Nc1ncnc2[nH]cnc12)c1nc2cccc(F)c2c(=O)n1-c1ccccc1 [IDELALISIB] | 55.68% and 62.86% | 84.72% and 78.9% | 0% | 100% | 5.33% and 5.23% |  | 44.32% and 37.14% | 12.81% and 16.06% | 2.47% and 5.05% | 3.78% and 8.72% |
